Columns and labels:
[1] = system: B16-F10; experiment: Antiproliferative activity against mouse B16F10 cells incubated for 48 hrs by MTT assay; type: functional, cell-based; settings: B16-F10, 48 h
Method in brief: (§1)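 MTT assay on F10 (murine melanoma), HeLa, A549, MCF-7 and 293T (human renal epithelium) cells. IC50 given as mean ± SD of three independent experiments.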

[2] = system: HeLa; experiment: Antiproliferative activity against human HeLa cells incubated for 48 hrs by MTT assay; type: functional, cell-based; method in brief: as §1
[3] = system: A549; experiment: Antiproliferative activity against human A549 cells incubated for 48 hrs by MTT assay; type: functional, cell-based; settings: A549, 48 h; method in brief: as §1
[4] = system: MCF7; experiment: Antiproliferative activity against human MCF7 cells incubated for 48 hrs by MTT assay; type: functional, cell-based; settings: MCF7, 48 h; method in brief: as §1
[5] = system: HEK-293T; experiment: Antiproliferative activity against human 293T cells incubated for 48 hrs by MTT assay; type: cell-based; method in brief: as §1
[6] = molecular target: T1, Prostaglandin G/H synthase 2 (Homo sapiens, UniProt P35354); experiment: Inhibition of COX2 (unknown origin) using arachidonic acid as substrate incubated for 10 mins by Ellman's reagent based COX-1/COX-2 ELISA assay
T1 sequence (P35354 whole entry): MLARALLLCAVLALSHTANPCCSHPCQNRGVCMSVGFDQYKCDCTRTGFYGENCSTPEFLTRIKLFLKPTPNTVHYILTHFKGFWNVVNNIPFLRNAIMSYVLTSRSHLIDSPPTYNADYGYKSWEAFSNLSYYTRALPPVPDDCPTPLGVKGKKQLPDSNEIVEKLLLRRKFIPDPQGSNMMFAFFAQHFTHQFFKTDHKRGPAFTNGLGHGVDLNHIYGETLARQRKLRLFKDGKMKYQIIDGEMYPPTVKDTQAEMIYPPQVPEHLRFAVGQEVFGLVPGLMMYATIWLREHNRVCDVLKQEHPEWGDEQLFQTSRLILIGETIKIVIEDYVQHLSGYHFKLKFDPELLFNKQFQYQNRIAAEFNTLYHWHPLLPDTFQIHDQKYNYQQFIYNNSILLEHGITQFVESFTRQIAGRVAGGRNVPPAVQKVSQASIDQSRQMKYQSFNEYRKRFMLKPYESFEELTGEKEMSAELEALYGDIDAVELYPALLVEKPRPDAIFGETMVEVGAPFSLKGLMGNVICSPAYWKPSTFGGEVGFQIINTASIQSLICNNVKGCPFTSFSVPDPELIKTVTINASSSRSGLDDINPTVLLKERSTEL

[7] = Inhibition of 5-LOX assessed as calcium ionophore A23187-stimulated LTB4 production preincubated for 30 mins followed by calcium ionophore A23187 addition and measured after 30 mins by ELISA

| Compound | IC50 [1] | IC50 [2] | IC50 [3] | IC50 [4] | IC50 [5] | IC50 [6] | IC50 [7] |
| --- | --- | --- | --- | --- | --- | --- | --- |
| NS(=O)(=O)c1ccc(-n2nc(C(=O)NCCCN3CCOCC3)cc2-c2ccccc2)cc1 | 21.8 µM | 27.4 µM | 20.5 µM | 18.1 µM | 156 µM | 0.42 µM | 0.93 µM |
| NS(=O)(=O)c1ccc(-n2nc(C(=O)N3CCOCC3)cc2-c2ccc(F)cc2)cc1 | 20.5 µM | > 100 µM | 27.5 µM | 20 µM | 206 µM | 0.23 µM | 0.89 µM |
| NS(=O)(=O)c1ccc(-n2nc(C(=O)OCCCN3CCOCC3)cc2-c2ccc(Cl)cc2)cc1 | 26.8 µM | 21.4 µM | > 100 µM | 22.1 µM | 189 µM | 5.47 µM | 0.85 µM |
| CCOc1ccc(-c2cc(C(=O)NCCN3CCOCC3)nn2-c2ccc(S(N)(=O)=O)cc2)cc1 | 24.2 µM | 20.8 µM | 16.5 µM | 25.8 µM | 155 µM | 0.85 µM | 0.86 µM |
| NS(=O)(=O)c1ccc(-n2nc(C(=O)N3CCSCC3)cc2-c2cccc(F)c2)cc1 | 10.3 µM | 13.2 µM | 14.5 µM | 14.4 µM | 176 µM | 0.19 µM | 1.32 µM |
| NS(=O)(=O)c1ccc(-n2nc(C(=O)N3CCOCC3)cc2-c2cccc(Cl)c2)cc1 | 14.6 µM | 17.9 µM | 24.6 µM | 15.8 µM | 114 µM | 0.24 µM | 1.33 µM |
| NS(=O)(=O)c1ccc(-n2nc(C(=O)OCCCN3CCOCC3)cc2-c2ccccc2)cc1 | 22.7 µM | 22.4 µM | 17.7 µM | 17.2 µM | 95.5 µM | 0.56 µM | 0.82 µM |
| NS(=O)(=O)c1ccc(-n2nc(C(=O)N3CCOCC3)cc2-c2ccc(Cl)cc2)cc1 | > 100 µM | > 100 µM | > 100 µM | > 100 µM | > 300 µM | 0.35 µM | 1.79 µM |
| NS(=O)(=O)c1ccc(-n2nc(C(=O)N3CCOCC3)cc2-c2ccc(C(F)(F)F)cc2)cc1 | 21.8 µM | 27.7 µM | 25.2 µM | 20 µM | 199 µM | 0.39 µM | 2.59 µM |
| NS(=O)(=O)c1ccc(-n2nc(C(=O)N3CCSCC3)cc2-c2ccccc2)cc1 | > 100 µM | > 100 µM | 30.8 µM | 18.9 µM | 164 µM | 0.67 µM | 3.41 µM |
| NS(=O)(=O)c1ccc(-n2nc(C(=O)NCCN3CCOCC3)cc2-c2ccc(F)cc2)cc1 | > 100 µM | > 100 µM | > 100 µM | 15.8 µM | 112 µM | 0.16 µM | 1.01 µM |
| NS(=O)(=O)c1ccc(-n2nc(C(=O)N3CCSCC3)cc2-c2ccc(Cl)cc2)cc1 | > 100 µM | > 100 µM | > 100 µM | 39.8 µM | 232 µM | 0.23 µM | 2.31 µM |
| COc1ccc(-c2cc(C(=O)N3CCSCC3)nn2-c2ccc(S(N)(=O)=O)cc2)cc1 | 13.2 µM | 24.1 µM | 17.2 µM | 19.7 µM | 211 µM | 1.21 µM | 1.01 µM |
| NS(=O)(=O)c1ccc(-n2nc(C(=O)N3CCOCC3)cc2-c2cccc(F)c2)cc1 | 30.1 µM | 51.3 µM | 25.7 µM | 18.9 µM | 180 µM | 0.23 µM | 2.01 µM |
| Cc1ccc(-c2cc(C(=O)N3CCSCC3)nn2-c2ccc(S(N)(=O)=O)cc2)cc1 | 15.5 µM | 13.6 µM | 19.9 µM | 18.1 µM | 106 µM | 0.89 µM | 1.57 µM |
| NS(=O)(=O)c1ccc(-n2nc(C(=O)OCCCN3CCOCC3)cc2-c2ccc(F)cc2)cc1 | > 100 µM | > 100 µM | > 100 µM | > 100 µM | > 300 µM | 3.57 µM | 0.75 µM |

— ChEMBL document CHEMBL4346661, “Design, synthesis and evaluation of novel diaryl-1,5-diazoles derivatives bearing morpholine as potent dual COX-2/5-LOX inhibitors and antitumor agents” (Eur J Med Chem, 2019)
